From ChEMBL document CHEMBL4765235, “Discovery of N-[Bis(4-methoxyphenyl)methyl]-4-hydroxy-2-(pyridazin-3-yl)pyrimidine-5-carboxamide (MK-8617), an Orally Active Pan-Inhibitor of Hypoxia-Inducible Factor Prolyl Hydroxylase 1-3 (HIF PHD1-3) for the Treatment of Anemia” (J Med Chem, 2016)

Columns and labels:
[1] = In vivo inhibition of HIF-PHD2 in C57BL/6 mouse assessed as serum erythropoietin level at 5 mg/kg, iv measured after 4 hrs; format: functional
How it was run: (§1)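 Mouse pharmacodynamic EPO assay (MoPED). Compound dosed iv; serum EPO measured 4 hr after dosing and reported in pg/mL. Minimum effective dose is the lowest dose giving EPO elevation.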

[2] = In vivo inhibition of HIF-PHD2 in C57BL/6 mouse assessed as serum erythropoietin level at 15 mg/kg, iv measured after 4 hrs; format: functional; how it was run: as §1
[3] = In vivo inhibition of HIF-PHD2 in C57BL/6 mouse assessed as serum erythropoietin level at 50 mg/kg, iv measured after 4 hrs; format: functional; how it was run: as §1
[4] = Half life in dog at 1 mg/kg, po or 0.5 mg/kg, iv; format: ADME, organism-based, Canis lupus familiaris; conditions: in vivo
How it was run: (§2)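 Single-dose PK at 1 mg/kg po and 0.5 mg/kg iv. Mouse clearance is from blood; dog and rhesus clearance is from plasma. Mouse vehicle, both routes: DMSO:PEG400:water (5:40:55, v/v/v). Dog and monkey iv vehicle: PEG200:12%HPCD:water (30:12:58 v/v/v). Dog and monkey po vehicle: Imwitor:Tween (1:1 w/w).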

[5] = Half life in rat at 2 mg/kg, po or 1 mg/kg, iv; format: ADME, organism-based; conditions: in vivo
[6] = Oral bioavailability in rat at 2 mg/kg; format: ADME, organism-based; conditions: in vivo
[7] = In vivo inhibition of HIF-PHD2 in iv dosed C57BL/6 mouse assessed as minimum effective dose causing increase in serum erythropoietin levels measured after 4 hrs; format: functional; conditions: C57BL/6, iv, read-out: MED; how it was run: as §1
[8] = Clearance in dog at 1 mg/kg, po or 0.5 mg/kg, iv; format: ADME, organism-based, Canis lupus familiaris; conditions: in vivo; how it was run: as §2
[9] = Volume of distribution at steady state in rat at 2 mg/kg, po or 1 mg/kg, iv; format: ADME, organism-based; conditions: in vivo, read-out: Vdss
[10] = Cmax in mouse at 2 mg/kg, po or 1 mg/kg, iv; format: ADME, organism-based; design: dose 2 mg/kg; conditions: in vivo
[11] = Cmax in rat at 2 mg/kg, po or 1 mg/kg, iv; format: ADME, organism-based; design: dose 2 mg/kg; conditions: in vivo
[12] = Oral bioavailability in rhesus monkey at 1 mg/kg; format: ADME, organism-based, Macaca mulatta; conditions: in vivo
How it was run: (§3)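 Dog and rhesus monkey dosed 1 mg/kg po and 0.5 mg/kg iv. The iv vehicle was PEG200:12%HPCD:water (30:12:58 v/v/v); the po vehicle was Imwitor:Tween (1:1 w/w). Clearance was measured in plasma. Protein binding was measured in 100% serum.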

[13] = Volume of distribution at steady state in mouse at 2 mg/kg, po or 1 mg/kg, iv; format: ADME, organism-based; conditions: in vivo, read-out: Vdss
[14] = Volume of distribution at steady state in dog at 1 mg/kg, po or 0.5 mg/kg, iv; format: ADME, organism-based, Canis lupus familiaris; conditions: in vivo, read-out: Vdss; how it was run: as §3
[15] = Clearance in rat at 2 mg/kg, po or 1 mg/kg, iv; format: ADME, organism-based; conditions: in vivo
[16] = Protein binding in mouse plasma assessed as unbound fraction at 2 mg/kg, po or 1 mg/kg, iv; format: ADME, organism-based; conditions: read-out: PPB
[17] = Oral bioavailability in dog at 1 mg/kg; format: ADME, organism-based, Canis lupus familiaris; conditions: in vivo; how it was run: as §3
[18] = Oral bioavailability in mouse at 2 mg/kg; format: ADME, organism-based; conditions: in vivo
[19] = Cmax in rhesus monkey at 1 mg/kg, po or 0.5 mg/kg, iv; format: ADME, organism-based, Macaca mulatta; design: dose 1 mg/kg; conditions: in vivo; how it was run: as §2
[20] = Protein binding in dog plasma assessed as unbound fraction at 1 mg/kg, po or 0.5 mg/kg, iv; format: ADME, organism-based, Canis lupus familiaris; conditions: read-out: PPB
[21] = Protein binding in rhesus monkey plasma assessed as unbound fraction at 1 mg/kg, po or 0.5 mg/kg, iv; format: ADME, organism-based, Macaca mulatta; conditions: read-out: PPB
[22] = Protein binding in rat plasma assessed as unbound fraction at 2 mg/kg, po or 1 mg/kg, iv; format: ADME, organism-based; conditions: read-out: PPB
[23] = Half life in rhesus monkey at 1 mg/kg, po or 0.5 mg/kg, iv; format: ADME, organism-based, Macaca mulatta; conditions: in vivo; how it was run: as §2
[24] = Half life in mouse at 2 mg/kg, po or 1 mg/kg, iv; format: ADME, organism-based; conditions: in vivo
[25] = Clearance in mouse at 2 mg/kg, po or 1 mg/kg, iv; format: ADME, organism-based; conditions: in vivo
[26] = Cmax in dog at 1 mg/kg, po or 0.5 mg/kg, iv; format: ADME, organism-based, Canis lupus familiaris; design: dose 1 mg/kg; conditions: in vivo; how it was run: as §2
[27] = Volume of distribution at steady state in rhesus monkey at 1 mg/kg, po or 0.5 mg/kg, iv; format: ADME, organism-based, Macaca mulatta; conditions: in vivo, read-out: Vdss; how it was run: as §3
[28] = Clearance in rhesus monkey at 1 mg/kg, po or 0.5 mg/kg, iv; format: ADME, organism-based, Macaca mulatta; conditions: in vivo; how it was run: as §2
[29] = In vivo inhibition of HIF-PHD2 in C57BL/6 mouse assessed as serum erythropoietin level at 100 mg/kg, iv measured after 4 hrs; format: functional; how it was run: as §1
[30] = biological target: Voltage-gated inwardly rectifying potassium channel KCNH2 (Homo sapiens, UniProt Q12809); assay: Inhibition of human ERG
Egl nine homolog 1 [31] = biological target: T1, Egl nine homolog 1 (Homo sapiens, UniProt Q9GZT9); assay: Inhibition of FLAG-tagged full-length HIF-PHD2 (unknown origin) expressed in baculovirus infected Sf9 cells using 2-oxoglutarate and HIF1alpha biotinyl-DLDLEMLAPYIPMDDDFQL as peptide substrates preincubated for 30 mins followed by substrate addition and measured after 2 hrs by LANCE assay
[32] = In vivo inhibition of HIF-PHD2 in C57BL/6 mouse assessed as serum erythropoietin level at 1.5 mg/kg, iv measured after 4 hrs; format: functional; how it was run: as §1
[33] = Plasma clearance in rat at 2 mg/kg, po or 1 mg/kg, iv; format: ADME, organism-based
Egl nine homolog 1 [34] = biological target: T1, Egl nine homolog 1; assay: Inhibition of HIF-PHD2 (unknown origin)

Voltage-gated inwardly rectifying potassium channel KCNH2, sequence (Q12809 whole entry): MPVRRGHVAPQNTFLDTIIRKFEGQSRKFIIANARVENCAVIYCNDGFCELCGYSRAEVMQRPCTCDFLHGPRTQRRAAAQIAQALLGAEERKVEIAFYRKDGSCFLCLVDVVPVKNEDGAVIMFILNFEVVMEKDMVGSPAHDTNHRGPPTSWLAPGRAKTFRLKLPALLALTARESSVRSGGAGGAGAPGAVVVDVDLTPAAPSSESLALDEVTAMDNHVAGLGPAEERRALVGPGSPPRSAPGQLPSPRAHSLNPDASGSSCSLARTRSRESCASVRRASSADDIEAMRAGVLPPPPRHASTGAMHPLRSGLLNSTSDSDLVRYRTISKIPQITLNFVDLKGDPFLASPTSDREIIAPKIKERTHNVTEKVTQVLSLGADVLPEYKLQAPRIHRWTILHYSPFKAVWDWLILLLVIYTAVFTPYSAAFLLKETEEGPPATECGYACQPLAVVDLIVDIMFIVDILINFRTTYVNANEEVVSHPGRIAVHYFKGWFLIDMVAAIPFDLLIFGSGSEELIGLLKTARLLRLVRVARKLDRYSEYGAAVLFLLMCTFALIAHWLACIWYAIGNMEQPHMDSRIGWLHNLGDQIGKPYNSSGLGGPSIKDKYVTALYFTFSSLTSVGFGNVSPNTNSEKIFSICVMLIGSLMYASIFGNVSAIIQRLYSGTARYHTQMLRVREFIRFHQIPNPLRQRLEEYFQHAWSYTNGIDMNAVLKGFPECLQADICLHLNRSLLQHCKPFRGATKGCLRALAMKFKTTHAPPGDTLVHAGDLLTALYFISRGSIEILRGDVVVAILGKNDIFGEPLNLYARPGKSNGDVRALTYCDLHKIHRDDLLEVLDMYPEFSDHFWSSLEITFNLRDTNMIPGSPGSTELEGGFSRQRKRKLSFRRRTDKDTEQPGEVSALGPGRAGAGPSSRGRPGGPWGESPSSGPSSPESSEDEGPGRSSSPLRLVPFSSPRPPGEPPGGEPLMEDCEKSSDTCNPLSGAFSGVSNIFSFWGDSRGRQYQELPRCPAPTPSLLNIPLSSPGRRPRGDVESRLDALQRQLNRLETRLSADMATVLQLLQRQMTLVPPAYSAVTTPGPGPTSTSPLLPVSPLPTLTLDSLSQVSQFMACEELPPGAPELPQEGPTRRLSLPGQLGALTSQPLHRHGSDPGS
T1 sequence (Q9GZT9 whole entry): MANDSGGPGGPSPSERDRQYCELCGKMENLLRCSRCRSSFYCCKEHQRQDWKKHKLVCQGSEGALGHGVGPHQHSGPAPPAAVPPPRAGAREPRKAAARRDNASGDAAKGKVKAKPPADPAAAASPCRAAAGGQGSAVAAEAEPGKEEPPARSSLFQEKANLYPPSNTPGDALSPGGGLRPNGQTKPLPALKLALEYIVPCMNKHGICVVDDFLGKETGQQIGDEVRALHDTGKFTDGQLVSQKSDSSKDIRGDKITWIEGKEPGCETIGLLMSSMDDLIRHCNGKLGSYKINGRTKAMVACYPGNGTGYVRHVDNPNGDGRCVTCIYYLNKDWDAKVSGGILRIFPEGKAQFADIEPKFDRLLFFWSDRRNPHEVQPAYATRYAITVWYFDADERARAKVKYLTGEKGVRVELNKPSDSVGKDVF

## C[C@H](NC(=O)c1cnc(-n2cccn2)nc1O)c1ccccc1
[1]
  Activity: 690 pg/mL
[2]
  Activity: 10000 pg/mL

## O=C(NCc1ccc(OC(F)(F)F)cc1)c1cnc(-n2cccn2)nc1O
[3]
  Activity: 8900 pg/mL
[2]
  Activity: 180 pg/mL

## COc1ccc([C@H](C)NC(=O)c2cnc(-n3cccn3)nc2O)cc1
[4]
  half-life: 94 h
[2]
  Activity: 5300 pg/mL

## CC(C)(NC(=O)c1cnc(-c2cc(C(=O)O)ccn2)nc1O)c1ccccc1
[5]
  half-life: 0.23 h
[6]
  bioavailability: 5%
[2]
  Activity: 220 pg/mL
[7]
  minimal effective dose: 15 mg/kg

## CC(C)(NC(=O)c1cnc(-n2cccn2)nc1O)c1ccccc1
[3]
  Activity: 24000 pg/mL
[8]
  clearance: 0.004 mL/min/kg
[9]
  Vd: 0.06 L/kg
[10]
  Cmax: 30 µM
[11]
  Cmax: 49 µM
[12]
  bioavailability: 71%
[13]
  Vd: 0.3 L/kg
[14]
  Vd: 0.1 L/kg
[15]
  clearance: 0.2 mL/min/kg
[4]
  half-life: > 100 h
[16]
  fraction unbound: 0.093
[17]
  bioavailability: 61%
[18]
  bioavailability: 98%
[19]
  Cmax: 22 µM
[20]
  fraction unbound: 0.027
[1]
  Activity: 460 pg/mL
[5]
  half-life: 4.2 h
[6]
  bioavailability: 99%
[21]
  fraction unbound: 0.004
[22]
  fraction unbound: 0.012
[2]
  Activity: 5000 pg/mL
[23]
  half-life: 95 h
[24]
  half-life: 3.7 h
[25]
  clearance: 1 mL/min/kg
[26]
  Cmax: 11 µM
[27]
  Vd: 0.13 L/kg
[28]
  clearance: 0.001 mL/min/kg

## CC(C)(NC(=O)c1cnc(-c2cscn2)nc1O)c1ccccc1
[29]
  Activity: 2100 pg/mL
[5]
  half-life: 2.9 h
[6]
  bioavailability: 61%

## O=C(NCc1ccc(Cl)cc1)c1cnc(-n2cccn2)nc1O
[2]
  Activity: 1100 pg/mL

## Cc1nc(-c2ncc(C(=O)NC(C)(C)c3ccccc3)c(O)n2)cs1
[29]
  Activity: 110 pg/mL

## C[C@@H](NC(=O)c1cnc(-n2cccn2)nc1O)c1ccccc1
[2]
  Activity: 322 pg/mL

## O=C(NC(c1ccccc1)c1ccccc1)c1cnc(-c2cccnn2)nc1O
[1]
  Activity: 380 pg/mL
[30]
  IC50: > 30 µM
[2]
  Activity: 1600 pg/mL

## CC(C)(NC(=O)c1cnc(-c2ccc(C(F)(F)F)cn2)nc1O)c1ccccc1
Egl nine homolog 1 [31]
  IC50: > 2.7 µM

## COc1ccc(C(NC(=O)c2cnc(-n3cccn3)nc2O)c2ccc(OC)cc2)cc1
[1]
  Activity: 740 pg/mL
[32]
  Activity: 190 pg/mL
[2]
  Activity: 31000 pg/mL
[7]
  minimal effective dose: 1.5 mg/kg

## C[C@H](NC(=O)c1cnc(-n2cccn2)nc1O)c1ccc(F)cc1
[4]
  half-life: 60 h
[2]
  Activity: 16000 pg/mL

## O=C(NCc1ccc(F)cc1)c1cnc(-c2ccccn2)nc1O
[9]
  Vd: 0.35 L/kg
[29]
  Activity: 1200 pg/mL
[33]
  clearance: 2 mL/min/kg
[5]
  half-life: 3.3 h
[6]
  bioavailability: 67%
[30]
  IC50: > 30 µM
Egl nine homolog 1 [34]
  IC50: 0.11 µM
[7]
  minimal effective dose: 100 mg/kg

## O=C(NCc1ccc(-c2ccccc2)cc1)c1cnc(-n2cccn2)nc1O
[4]
  half-life: 143 h

## CC(C)(NC(=O)c1cnc(-n2cc(C(=O)O)cn2)nc1O)c1ccccc1
[5]
  half-life: 2.1 h
[6]
  bioavailability: 3%
[2]
  Activity: 1900 pg/mL

## O=C(NC(c1ccccc1)c1ccccc1)c1cnc(-n2cccn2)nc1O
[2]
  Activity: 2900 pg/mL

## C[C@@H](NC(=O)c1cnc(-n2cccn2)nc1O)c1ccc(F)cc1
[2]
  Activity: 350 pg/mL
